Data as given in ChEMBL document CHEMBL2029264, “Indole-based fibrates as potential hypolipidemic and antiobesity agents” (J Med Chem, 2012).
Active and inactive are the calls of the source. The calls are words filed in the database; no cut-off is given here.

What was measured:
Rattus norvegicus [1] = assay: Antihyperlipidemic activity in po dosed Triton WR-1339-induced hyperlipidemic rat assessed as increase in LCAT enzyme level; format: functional, organism-based
Procedure, shortened: (§1)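 Triton WR-1339 given to rats to induce hyperlipidemia; oral dosing. Plasma TC, PL, TG in mg/dL; PHLA as […]/h/mL plasma. Mean ± SD of six rats; Triton group compared with control, Triton plus dosed group compared with Triton group.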

Rattus norvegicus [2] = assay: Antihyperlipidemic activity in Triton WR-1339-induced hyperlipidemic rat assessed as decrease in plasma phospholipid level at 150 mg/kg, po; format: functional
Procedure, shortened: (§2)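 Separate set of Triton WR-1339-induced hyperlipidemic rats, oral doses of 50, 100 and 150 mg/kg. Plasma TC, PL, TG in mg/dL; PHLA as […]/h/mL plasma. Mean ± SD of six rats versus Triton group.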

Rattus norvegicus [3] = assay: Antihyperlipidemic activity in Triton WR-1339-induced hyperlipidemic rat assessed as increase in PHLA enzyme level at 150 mg/kg, po; format: functional; procedure, shortened: as §2
Rattus norvegicus [4] = assay: Antihyperlipidemic activity in HFD-induced hyperlipidemic Charles Foster rat assessed as increase in plasma HDL-phospholipid level at 100 mg/kg, po administered for 4 weeks relative to control; format: functional
Procedure, shortened: (§3)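 After 4 weeks high-fat feeding plus 4 weeks daily dosing, overnight fast, retro-orbital blood into EDTA tubes. Serum split into VLDL, LDL and HDL by polyanionic precipitation; each fraction assayed for TC, PL, TG and apoprotein (mg/dL plasma). Pooled data from 6 rats/group, mean ± SD, dosed groups compared with high-fat group.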

Rattus norvegicus [5] = assay: Antihyperlipidemic activity in Triton WR-1339-induced hyperlipidemic rat assessed as decrease in plasma total cholesterol level at 100 mg/kg, po relative to control; format: functional; design: scale not given: the % may be the effect or the level left; procedure, shortened: as §1
Rattus norvegicus [6] = assay: Antihyperlipidemic activity in po dosed Triton WR-1339-induced hyperlipidemic rat assessed as decrease in plasma phospholipid level; format: functional, organism-based; procedure, shortened: as §1
Rattus norvegicus [7] = assay: Antihyperlipidemic activity in Triton WR-1339-induced hyperlipidemic rat assessed as increase in LCAT enzyme level at 50 mg/kg, po; format: functional; procedure, shortened: as §2
Rattus norvegicus [8] = assay: Antihyperlipidemic activity in HFD-induced hyperlipidemic Charles Foster rat assessed as increase in serum LCAT enzyme level at 100 mg/kg, po administered for 4 weeks relative to control; format: functional
Procedure, shortened: (§4)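 Male Charles Foster rats (200−225 g): high-fat diet 4 weeks, then diet plus daily dosing 4 weeks. Overnight fast, retro-orbital blood in EDTA (3 mg/mL blood), centrifuged to serum. TC, PL, TG in mg/dL; LCAT as nmol cholesterol released/h/L plasma. Mean ± SD; dosed groups compared with high-fat group, P by significance levels.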

Rattus norvegicus [9] = assay: Antihyperlipidemic activity in Triton WR-1339-induced hyperlipidemic rat assessed as decrease in plasma phospholipid level at 100 mg/kg, po relative to control; format: functional; design: scale not given: the % may be the effect or the level left; procedure, shortened: as §1
Rattus norvegicus [10] = assay: Toxicity in HFD-induced hyperlipidemic Charles Foster rat assessed as mortality at 100 mg/kg/day, po administered for 4 weeks; format: organism-based; design: route oral; settings: in vivo, 672 h
Procedure, shortened: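 Male Charles Foster rats (200−225 g) were fed a high-fat diet for 4 weeks, then dosed at 100 mg/kg/d alongside the same diet for 4 more weeks. Survival was monitored. After an overnight fast, blood was drawn and the animals were sacrificed. Macroscopic inspection and autopsy were then performed, with n = 6 per group.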

Rattus norvegicus [11] = assay: Antihyperlipidemic activity in HFD-induced hyperlipidemic Charles Foster rat assessed as increase in [I125]-LDL catabolism in plasma membrane of liver at 100 mg/kg/day, po administered for 4 weeks; format: functional
Procedure, shortened: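 Rats on 8 weeks total of high-fat diet, dosed daily for the last 4 weeks, then sacrificed. Human serum LDL radiolabeled with I125; specific binding to liver plasma membrane preparation measured as receptor-mediated LDL catabolism. Mean ± SD, n = 6.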

Rattus norvegicus [12] = assay: Antihyperlipidemic activity in Triton WR-1339-induced hyperlipidemic rat assessed as decrease in plasma total cholesterol level at 150 mg/kg, po; format: functional; procedure, shortened: as §2
Rattus norvegicus [13] = assay: Antiobesity activity in HFD-induced hyperlipidemic Charles Foster rat assessed as decrease in mesenteric fat-pad at 100 mg/kg, po administered for 4 weeks; format: functional, organism-based; design: dose 100 mg/kg
Procedure, shortened: (§5)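 Adult male Charles Foster rats given high-fat or normal diet 4 weeks, then diet plus vehicle or daily dosing 4 more weeks, sacrificed at week 8. Body weight gain, food intake, food efficiency ratio (weight gain/food intake over the period), and mesenteric, gonadal, inguinal and perirenal fat-pad weights recorded; mean ± SD, n = 6.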

Rattus norvegicus [14] = assay: Antihyperlipidemic activity in Triton WR-1339-induced hyperlipidemic rat assessed as decrease in plasma triglyceride level at 150 mg/kg, po; format: functional; procedure, shortened: as §2
Rattus norvegicus [15] = assay: Antihyperlipidemic activity in HFD-induced hyperlipidemic Charles Foster rat assessed as decrease in macrovesicular steatosis at 100 mg/kg, po administered for 4 weeks by light microscopic analysis; format: functional, organism-based; design: dose 100 mg/kg
Procedure, shortened: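 Rats on high-fat diet 4 weeks, then diet plus daily dosing for another 4 weeks before sacrifice. Liver sections 4 μm thick, stained with Ehrlich's hematoxylin and eosin, examined by light microscope for centrilobular macrovesicular steatosis.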

Rattus norvegicus [16] = assay: Antihyperlipidemic activity in Triton WR-1339-induced hyperlipidemic rat assessed as increase in PHLA enzyme level at 100 mg/kg, po; format: functional; procedure, shortened: as §1
Rattus norvegicus [17] = assay: Antiobesity activity in HFD-induced hyperlipidemic Charles Foster rat assessed as decrease in inguinal fat-pad at 100 mg/kg, po administered for 4 weeks; format: functional, organism-based; design: dose 100 mg/kg; procedure, shortened: as §5
Rattus norvegicus [18] = assay: Antihyperlipidemic activity in HFD-induced hyperlipidemic Charles Foster rat assessed as increase in plasma HDL-total cholesterol level at 100 mg/kg, po administered for 4 weeks relative to control; format: functional; procedure, shortened: as §3
Rattus norvegicus [19] = assay: Antihyperlipidemic activity in HFD-induced hyperlipidemic Charles Foster rat assessed as decrease in serum total cholesterol level at 100 mg/kg, po administered for 4 weeks relative to control; format: functional; design: scale not given: the % may be the effect or the level left; procedure, shortened: as §4
Rattus norvegicus [20] = assay: Antihyperlipidemic activity in HFD-induced hyperlipidemic Charles Foster rat assessed as increase in plasma HDL-apoprotein level at 100 mg/kg, po administered for 4 weeks relative to control; format: functional; procedure, shortened: as §3
Rattus norvegicus [21] = assay: Antihyperlipidemic activity in HFD-induced hyperlipidemic Charles Foster rat assessed as decrease in liver triglyceride level at 100 mg/kg, po administered for 4 weeks relative to control; format: functional; design: scale not given: the % may be the effect or the level left
Procedure, shortened: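 Adult male Charles Foster rats (200−225 g), high-fat diet 4 weeks, then diet plus daily dosing 4 more weeks; overnight fast, sacrifice, liver washed in cold 0.15 M KCl and held at 4 °C. Lipids extracted from liver homogenate in CHCl3/CH3OH (2:1 v/v), TC, PL and TG read in mg/g; pooled data from 6 rats/group, mean ± SD.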

Rattus norvegicus [22] = assay: Antihyperlipidemic activity in Triton WR-1339-induced hyperlipidemic rat assessed as increase in LCAT enzyme level at 150 mg/kg, po; format: functional; procedure, shortened: as §2
Rattus norvegicus [23] = assay: Toxicity in HFD-induced hyperlipidemic Charles Foster rat assessed as decrease in food intake at 100 mg/kg, po administered for 4 weeks; format: organism-based; design: dose 100 mg/kg, route oral; settings: in vivo, 672 h
Procedure, shortened: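 Adult male Charles Foster rats (200−225 g) were kept at 25−26 °C, 50−70% humidity, and a 12/12 h light/dark cycle. They were fed a high-fat diet for 4 weeks to induce hyperlipidemia, then given high-fat diet plus test agent at 100 mg/kg/d for another 4 weeks. Food intake was recorded over the experimental period, with n = 6 per group, and animals were sacrificed after 8 weeks.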

Rattus norvegicus [24] = assay: Antihyperlipidemic activity in Triton WR-1339-induced hyperlipidemic rat assessed as decrease in plasma triglyceride level at 50 mg/kg, po; format: functional; procedure, shortened: as §2

| SMILES | Activity (Rattus norvegicus [1]) | Activity (Rattus norvegicus [2]) [mg/dL] | percent increase (Rattus norvegicus [3]) [%] | Activity (Rattus norvegicus [4]) [%] | Activity (Rattus norvegicus [5]) [%] | Activity (Rattus norvegicus [6]) | Activity (Rattus norvegicus [7]) [nmol/h/mL] | Activity (Rattus norvegicus [8]) [%] | Activity (Rattus norvegicus [9]) [%] | Activity (Rattus norvegicus [10]) | Activity (Rattus norvegicus [11]) [%] | Activity (Rattus norvegicus [12]) [mg/dL] | Activity (Rattus norvegicus [13]) | Activity (Rattus norvegicus [14]) [mg/dL] | Activity (Rattus norvegicus [15]) | percent increase (Rattus norvegicus [16]) [%] | Activity (Rattus norvegicus [17]) | Activity (Rattus norvegicus [18]) [%] | Activity (Rattus norvegicus [19]) [%] | Activity (Rattus norvegicus [20]) [%] | other results |
| --- | --- | --- | --- | --- | --- | --- | --- | --- | --- | --- | --- | --- | --- | --- | --- | --- | --- | --- | --- | --- | --- |
| CCOC(=O)C(C)Oc1ccc(C(c2cn(CC)c3ccccc23)c2cn(CC)c3ccccc23)cc1 (stereo not drawn) | Dose-dependent effect | 29 | 15 | 13 | 22 | Dose-dependent effect | 8 | 32 | 23 | Non-toxic | 24 | 33 | Active | 26 | Active | 12 | Active | 14 | 25 | 16 | Activity (Rattus norvegicus [21]): 27%; Activity (Rattus norvegicus [22]): 18 nmol/h/mL; Activity (Rattus norvegicus [23]): Non-toxic; Activity (Rattus norvegicus [24]): 12 mg/dL |
| CCOC(=O)CCCOc1ccc(C(c2cn(C)c3ccccc23)c2cn(C)c3ccccc23)cc1 | Dose-dependent effect | 29 | 20 | 8 | 20 | Dose-dependent effect | 11 | 29 | 14 | Non-toxic | 18 | 35 | Active | 27 | Active | 15 | Active | 12 | 28 | 14 | Activity (Rattus norvegicus [21]): 24%; Activity (Rattus norvegicus [22]): 21 nmol/h/mL; Activity (Rattus norvegicus [23]): Non-toxic; Activity (Rattus norvegicus [24]): 13 mg/dL |
